Experimental data taken from PubChem BioAssay AID1267 (The Scripps Research Institute Molecular Screening Center, 2008).
In all, about 1,200 compounds went through this assay and about 770 (64%) were called active.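 How the source made its calls: active means percent activation of the STAT3 luciferase reporter above a set limit taken from the earlier primary screen (cut at about 130% in these data); inactive means the rest.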 The set was probably picked from earlier hits. The list is a sample of the results.

Test: enhancers of IL-6 STAT3 signaling – U3A cells, luciferase, luminescence, confirmation (AID 1267);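 further: 0% = background signal of medium plus substrate and 100% = median of IL-6 with DMSO wells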
Conditions: U3A STAT3-luciferase reporter, IL-6 potentiation, at 5.7 µM, hits give high values, 100 means same as IL-6 alone, U3A cells lack STAT1
In short: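 Material: U3A STAT3::luc reporter cells; probe or stimulus: IL-6 stimulus at 33 ng/mL final; schedule: compound 1 h and IL-6 6 h, 37 °C; signal: luciferase reporter luminescence; evaluation: % potentiation versus median IL-6 plus DMSO wells, background-subtracted; controls: IL-6 + DMSO high control, media-only background; repeats: three replicates per compound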

Row | Structure (SMILES) | potentiation (% of control)
1 | O=C(O)CSCc1nc2ccccc2s1 | 154% (active)
2 | CCOC(=O)CN(C)Cc1c[nH]c2ccccc12 | 157% (active)
3 | O=C(Nc1cc(C(F)(F)F)ccc1Cl)c1cc(C2CC2)on1 | 145% (active)
4 | O=c1[nH]c(CSc2ncc(-c3ccc(F)cc3)n2Cc2ccco2)nc2ccccc12 | 122% (inactive)
5 | COC(=O)c1[nH]c2ccccc2c1NC(=O)CN1CCCc2ccccc21 | 153% (active)
6 | Cc1ccc(-c2cc(C(=O)Nc3nn[nH]n3)c3ccccc3n2)c(C)c1 | 121% (inactive)
7 | CC(=O)Nc1ccc(NC(=O)COc2ccccc2C(=O)Nc2cccc(Cl)c2Cl)cc1 | 143% (active)
8 | O=C(C1CCN(S(=O)(=O)Cc2ccccc2)CC1)N1CCCc2ccccc21 | 118% (inactive)
9 | Oc1c(C=Nc2cccc3nsnc23)ccc2ccccc12 | 129% (inactive)
10 | N#Cc1c(C(F)(F)F)cc(-c2ccc(Cl)cc2)nc1SCC(=O)O | 159% (active)
11 | Cc1cccc(C(=O)N2CCc3c([nH]c4ccccc34)C2CC(C)C)n1 (stereo not given) | 159% (active)
12 | Cc1nc2ccccc2cc1O | 146% (active)
13 | O=C(Cc1c[nH]c2ccccc12)OCCOC(=O)Cc1c[nH]c2ccccc12 | 121% (inactive)
14 | Cc1ccc(NC(=O)c2cc([N+](=O)[O-])ccc2Cl)c(O)c1 | 158% (active)
15 | c1ccc(-c2cn3c(n2)CCc2ccc4cccnc4c2-3)cc1 | 139% (active)
16 | Cc1ccc(/C=N/NC(=O)COc2ccccc2-c2ccccc2)cc1 | 135% (active)
17 | CSc1nc(N(C)NC(=O)c2cccc(C)c2)c2ccccc2n1 | 112% (inactive)
18 | C/C(=N\NC(=O)CNc1cccc2ccccc12)c1ccc(Br)s1 | 98.2% (inactive)
19 | CSc1nc2sc3c(c2c(=O)[nH]1)CCc1ccccc1-3 | 142% (active)
20 | NC(=O)CSc1c[nH]c2ccccc12 | 165% (active)
21 | Cc1ccc(S(=O)(=O)Nc2nc3ccccc3nc2N2CCc3ccccc3C2)cc1 | 124% (inactive)
22 | COC(=O)c1[nH]c2cccc(C)c2c1NC(=O)CN1CCCc2ccccc21 | 128% (inactive)
23 | O=C(O)CS/C(=C\c1ccc(F)cc1)c1nc2ccccc2s1 | 132% (inactive)
24 | Cc1ccc(N=Nc2c(C)[nH]n(-c3ccccc3)c2=O)cc1 | 147% (active)
25 | Cc1cccc(C(=O)Nc2nnc(Cc3c[nH]c4ccccc34)s2)c1 | 150% (active)

Row | Structure (SMILES) | potentiation (% of control)
26 | CSCCC(NC(=O)c1ccco1)C(=O)OCC(=O)Nc1ncc(Cl)c(C)c1Cl (stereo not given) | 124% (inactive)
27 | Cc1ccc(Nc2nc(-c3sc(NC(=O)c4ccccc4)nc3C)cs2)cc1 | 122% (inactive)
28 | COCCCNc1nc2c(-c3cccc(C(F)(F)F)c3)nnn2c2ccccc12 | 134% (active)
29 | CCOc1ccc(C2c3[nH]c4ccccc4c3CCN2Cc2cn(CC)nc2C)cc1 (stereo not given) | 143% (active)
30 | CC(C)CNC(=O)COC(=O)/C=C/c1ccccc1[N+](=O)[O-] | 126% (inactive)
31 | Cc1ccc(OCc2nnc(SC3CCc4ccccc4C3=O)n2C)cc1 (stereo not given) | 151% (active)
32 | COc1ccc(C2c3[nH]c4ccccc4c3CCN2CCCn2cccn2)cc1C (stereo not given) | 142% (active)
33 | COc1ccccc1C1C2=C(COC2=O)Nc2cc3c(cc21)OCO3 (stereo not given) | 124% (inactive)
34 | Cc1cccc(N(CC(=O)N=Nc2c(O)[nH]c3ccccc23)S(C)(=O)=O)c1C | 129% (inactive)
35 | CCSc1nnc(-c2cc3c(s2)-c2ccccc2CC3)o1 | 162% (active)
36 | Fc1ccc2nc(-c3ccccc3)nc(SCc3nnc(-c4ccccc4)o3)c2c1 | 132% (inactive)
37 | CCOC(=O)C1CCN(c2ncnc3c2oc2ccc(Br)cc23)CC1 | 138% (active)
38 | C/C(=N\c1nc2ccccc2n1C)c1cc(Cl)ccc1O | 118% (inactive)
39 | COc1nc(N=C(N)N)nc2c(C)cccc12 | 144% (active)
40 | Cn1nc(-c2ccc(Cl)cc2)c2cc(C(=O)NCc3ccco3)sc21 | 153% (active)
41 | C=CCCC(=O)Nc1nc(C)c(-c2csc(Nc3ccc(Cl)cc3)n2)s1 | 135% (active)
42 | COc1ccccc1N1CCN(C(=O)c2cc3c(-c4ccc(Cl)cc4)nn(C)c3s2)CC1 | 125% (inactive)
43 | CCNCc1cc2cc(C)ccc2[nH]c1=O | 120% (inactive)
44 | O=C(NCc1ccco1)c1cccn2c(=O)c3c4c(sc3nc12)CCCC4 | 128% (inactive)
45 | N#Cc1ccccc1NC(=O)COc1c(Br)cc(Br)c2cccnc12 | 162% (active)
46 | Cc1ccc(C2=NN(C)c3nc4ccccc4n3C2)cc1 | 151% (active)
47 | COc1ccc(-c2c3c(=O)n(C)c(=O)n(C)c3cn2-c2cccc(OC)c2)cc1 | 158% (active)
48 | COc1cc(NS(=O)(=O)c2ccc(N/C=C(\C=O)c3nc4cc(Cl)ccc4o3)cc2)nc(OC)n1 | 144% (active)
49 | COc1cccc(/C=C(/CC(=O)Nc2ccc(N3CCOCC3)cc2)c2nc3ccccc3s2)c1 | 146% (active)
50 | COc1ccc(C)cc1NC(=O)c1[nH]c(C)c(C(C)=O)c1C | 144% (active)

Row | Structure (SMILES) | potentiation (% of control)
51 | COc1ccc(NC(=O)ON=C2c3ccccc3-c3ccccc32)cc1 | 121% (inactive)
52 | Oc1cccc2ccc(/C=C/c3ccc(Br)s3)nc12 | 169% (active)
53 | CCCCC(=O)Nc1nc(C)c(-c2csc(Nc3ccc(Cl)cc3)n2)s1 | 133% (inactive)
54 | COc1ccccc1-c1nnc(NC(=O)c2ccc3ncsc3c2)o1 | 147% (active)
55 | C=CCn1c(-c2ccccc2OCC)n[nH]c1=S | 178% (active)
56 | CCOC(=O)c1c(-c2cccc(C)c2)csc1NC(=O)c1c(-c2ccccc2)noc1C | 122% (inactive)
57 | CCCS(=O)(=O)Nc1c(C(=O)O)[nH]c2ccccc12 | 170% (active)
58 | O=[N+]([O-])c1ccc(N2CCN(S(=O)(=O)c3ccc4ccccc4c3)CC2)cc1NCc1ccco1 | 123% (inactive)
59 | CCn1c(SCC(=O)N/N=C/C=C/c2ccccc2[N+](=O)[O-])nnc1-c1ccccc1 | 137% (active)
60 | COc1cccc(NC(=S)C(C#N)=C2N(C)c3ccccc3N2C)c1 | 122% (inactive)
61 | Cn1cccc1C(=O)Nc1nccs1 | 132% (inactive)
62 | COc1ccc([N+](=O)[O-])cc1C1NN=C(c2cccc3ccccc23)S1 (stereo not given) | 138% (active)
63 | O=C1CCCN1CCCNc1ncnc2c1[nH]c1ccccc12 | 144% (active)
64 | Cc1csc2ncc(C(=O)N(Cc3ccccc3)c3ccccn3)c(=O)n12 | 111% (inactive)
65 | COC(=O)c1[nH]c2ccccc2c1NS(=O)(=O)c1ccc(OC)cc1OC | 116% (inactive)
66 | CCOC(=O)N1CCN(CC(=O)Nc2cc(C)nn2-c2nc3ccccc3s2)CC1 | 140% (active)
67 | COc1ccc(Cl)cc1NC(=O)c1oc(C)nc1C | 147% (active)
68 | Cc1nc(N=C(N)N)nc2c(C)cccc12 | 172% (active)
69 | OC(COc1ccc2ccccc2c1)CN1CCOCC1 (stereo not given) | 157% (active)
70 | Oc1cccc(C2c3[nH]c4ccccc4c3CCN2Cc2cnn(-c3ccccc3)c2)c1 (stereo not given) | 137% (active)
71 | COc1ccccc1-c1nnc(SCC(=O)N2CC(C)CC(C)C2)o1 (stereo not given) | 117% (inactive)
72 | COc1ccc(/C=N/Nc2ncnc3sc4c(c23)CCCC4)cc1O | 114% (inactive)
73 | CN1CCN(c2ccc([N+](=O)[O-])c(Sc3nc4ccccc4[nH]3)c2)CC1 | 107% (inactive)
74 | COc1cc(OC)cc(C(=O)N[C@H](C(=O)Nc2nc3ccccc3[nH]2)C(C)C)c1 | 108% (inactive)
75 | CN1C(=O)/C(=C\c2cc(Br)cs2)c2ccccc21 | 190% (active)
